According to ChEMBL document CHEMBL1833964, “Synthesis, structure-activity relationship and in vitro biological evaluation of N-arylethyl isoquinoline derivatives as Coxsackievirus B3 inhibitors” (Bioorg Med Chem Lett, 2011):

Key:
[1] = Selectivity index, ratio of TC50 for african green monkey vero cells to IC50 for Coxsackievirus B3; assay type: toxicity, cell-based; settings: read-out: Selectivity Index
Method in brief: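 Selectivity index is TC50 divided by IC50. TC50 is from 48 h CPE monitoring of compound-treated uninfected Vero monolayers. IC50 is from CPE scoring at 4+ virus control in Vero cells infected with 100 TCID50 CVB3 and kept in MEM with 2% FBS. Both values came from Reed and Muench analysis, in triplicate experiments.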

Coxsackievirus B3 = assay: Antiviral activity against Coxsackievirus B3 infected in african green monkey vero cells assessed as inhibition of viral replication by Reed-Muench analysis; assay type: functional, organism-based; settings: Enterovirus B
Method in brief: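 Vero monolayers infected with 100 TCID50 CVB3, then kept in maintenance medium (MEM plus 2% FBS) with or without test compound at various concentrations. Viral CPE was scored once the virus control reached 4+. The 50% inhibitory concentration came from Reed and Muench analysis. Three independent experiments.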

[2] = Selectivity index, ratio of TC50 for african green monkey vero cells to IC50 for Enterovirus 71; assay type: toxicity, cell-based; settings: read-out: Selectivity Index
[3] = Cytotoxicity against african green monkey Vero cells infected with Coxsackievirus B3 assessed as growth inhibition after 48 hrs by Reed-Muench analysis; assay type: cell-based; settings: chlorocebus sabaeus, read-out: TC50
Method in brief: (§1)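 Vero cells plated at 2.5 × 10^4 per well and grown 24 h to a monolayer, then exposed to a range of test compound concentrations for 48 h at 37 °C. Cell damage was monitored as CPE, and TC50 came from Reed and Muench analysis. Each experiment was run three times.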

[4] = Cytotoxicity against african green monkey Vero cells infected with Enterovirus 71 assessed as growth inhibition after 48 hrs by Reed-Muench analysis; assay type: cell-based; settings: chlorocebus sabaeus, read-out: TC50; method in brief: as §1
Enterovirus A71 = assay: Antiviral activity against Enterovirus 71 infected in african green monkey vero cells assessed as inhibition of viral replication by Reed-Muench analysis; assay type: functional, organism-based; settings: Enterovirus A

Structure (SMILES) | selectivity ratio [1] | IC50 (Coxsackievirus B3) | selectivity ratio [2] | CC50 at 48 h [3] | CC50 at 48 h [4] | IC50 (Enterovirus A71)
Oc1ccc2cc[n+](CCc3ccccc3)cc2c1 | 15.6 | 25 µM | 3.5 | 389 µM | 534 µM | 152 µM
COc1ccc2cc[n+](CCc3ccccc3)cc2c1O | 3.9 | 91.1 µM |  | 352 µM |  | 
COc1ccc2cc[n+](CCc3ccccc3C)cc2c1O |  | > 337 µM |  | 584 µM |  | 
COc1ccc(CC[n+]2ccc3ccc(OC)c(O)c3c2)cc1 |  | > 107 µM |  | 464 µM |  | 
COc1ccc2cc[n+](CCc3ccccc3)cc2c1OC | 2.8 | 209 µM |  | 584 µM |  | 
COc1cc2cc[n+](CCc3ccccc3)cc2cc1OC |  | > 337 µM |  | 1010 µM |  | 
COc1ccc2cc[n+](CCc3ccc(F)cc3)cc2c1OC |  | > 320 µM |  | 1380 µM |  | 
COc1ccc(CC[n+]2ccc3ccc(OC)c(OC)c3c2)cc1 |  | > 11.4 µM |  | 49.5 µM |  | 
c1ccc(CC[n+]2ccc3ccc4c(c3c2)OCO4)cc1 | 26.8 | 30.4 µM | 9 | 815 µM | 820 µM | 91.1 µM
Fc1ccc(CC[n+]2ccc3ccc4c(c3c2)OCO4)cc1 |  | > 335 µM | 9.2 | 581 µM | 420 µM | 45.8 µM
COc1cc2cc[n+](CCc3ccc(F)cc3)cc2cc1OC |  | > 320 µM | 8.1 | 665 µM | 864 µM | 107 µM
COc1cc2cc[n+](CCc3ccccc3F)cc2cc1OC |  | > 53.3 µM |  | 206 µM |  | 
COc1cc2cc[n+](CCc3cccc(Cl)c3)cc2cc1OC |  | > 33.9 µM |  | 131 µM |  | 
COc1cc2cc[n+](CCc3ccccc3C)cc2cc1OC |  | > 323 µM |  | 970 µM |  | 
COc1cc2c[n+](CCc3ccccc3C)ccc2cc1O | 2.1 | 112 µM |  | 234 µM |  | 
COc1cc2c[n+](CCc3ccccc3F)ccc2cc1O |  | > 111 µM |  | 333 µM |  | 
Oc1ccc2cc[n+](CCc3cccc(Cl)c3)cc2c1 |  | > 38.6 µM |  | 200 µM |  | 
Oc1ccc2cc[n+](CCc3ccc(F)cc3)cc2c1 |  | > 336 µM |  | 1100 µM |  | 
Cc1ccccc1CC[n+]1ccc2ccc(O)cc2c1 | 2.1 | 371 µM |  | 772 µM |  | 
COc1ccccc1CC[n+]1ccc2ccc(O)cc2c1 |  | > 352 µM |  | 1060 µM |  | 
COc1cc2c[n+](CCc3ccccc3)ccc2c(OC)c1OC |  | > 927 µM |  | 2780 µM |  | 
COc1ccc(CC[n+]2ccc3c(OC)c(OC)c(OC)cc3c2)cc1 |  | > 10.6 µM |  | 46 µM |  | 
NC(=O)c1ncn([C@@H]2O[C@H](CO)[C@@H](O)[C@H]2O)n1 [RIBAVIRIN] |  | 910 µM |  |  |  | 2120 µM
